ChEMBL document CHEMBL1142526, “Synthesis of new pyrazolo[5,1-c][1,2,4] benzotriazines, pyrazolo[5,1-c]pyrido[4,3-e][1,2,4] triazines and their open analogues as cytotoxic agents in normoxic and hypoxic conditions” (Bioorg Med Chem, 2008)
Active and inactive are the calls of the source. The rule behind the calls is not given here.

Experiments:
[1] = test system: HCT-8; experiment: Cytotoxicity against human HCT8 cells at 100 uM after 72 hrs by SRB assay; assay type: functional; conditions: HCT-8, 72 h
Method in brief: (§1)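 Single-concentration growth inhibition of HCT-8 cells: seeded at 5000/well with 24 h adherence at 37 °C in 5% CO2, then 72 h continuous drug exposure, eight replicate wells. Maximum final DMSO was 0.1%, with DMSO and MMC controls. Protein was stained with 0.4% SRB in 1% acetic acid, solubilised in 10 mM Tris and absorbance read at 540 nm.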

[2] = test system: HCT-8; experiment: Cytotoxicity against human HCT8 cells at 10 uM after 72 hrs by SRB assay; assay type: functional; conditions: HCT-8, 72 h; method in brief: as §1
[3] = test system: HCT-8; experiment: Cytotoxicity against human HCT8 cells after 72 hrs by SRB assay; assay type: functional, cell-based; conditions: HCT-8, 72 h
Method in brief: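 SRB assay on HCT-8 cells seeded at 5000/well and allowed 24 h adherence at 37 °C in 5% CO2, then given 72 h continuous exposure across a 10–100 concentration range, eight wells per condition. Maximum final DMSO was 0.1%. Fixed cells were stained with 0.4% SRB in 1% acetic acid, solubilised in 10 mM Tris and read at 540 nm. IC50 is the concentration giving a 50% reduction in net protein increase versus control.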

[4] = test system: HCT-8; experiment: Effect on cell cycle arrest in human HCT8 cells in normoxic condition assessed as DNA fragmentation at 10 uM after 24 hrs by flow cytometry; assay type: functional
Method in brief: (§2)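 HCT-8 cells in D-MEM high glucose with 10% FCS were seeded at 1–2 × 10^6 per 25 cm² flask, left to adhere overnight, then exposed to drug for 24 h under normoxia or hypoxia. Drug was washed out and cells reoxygenated for 48 h. Floating and adherent cells were pooled, fixed in 70% ice-cold ethanol and stained with PI (50 µg/ml) plus RNase A (5 U/ml) for 30 min. Phases and the sub-G1 hypodiploid fraction (DNA fragmentation) were read by flow cytometry.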

[5] = test system: HCT-8; experiment: Cell cycle arrest in human HCT8 cells in normoxic condition assessed as accumulation at G2/M phase at 10 uM after 24 hrs by flow cytometry; assay type: functional; method in brief: as §2
[6] = test system: HCT-8; experiment: Cell cycle arrest in human HCT8 cells in normoxic condition assessed as accumulation at G0/G1 phase at 10 uM after 24 hrs by flow cytometry; assay type: functional; method in brief: as §2
[7] = test system: HCT-8; experiment: Effect on cell cycle arrest in human HCT8 cells in hypoxic condition assessed as DNA fragmentation at 10 uM after 48 hrs of drug washout by flow cytometry; assay type: functional; method in brief: as §2
[8] = test system: HCT-8; experiment: Cell cycle arrest in human HCT8 cells in hypoxic condition assessed as accumulation at S phase at 10 uM after 24 hrs by flow cytometry; assay type: functional; method in brief: as §2
[9] = test system: HCT-8; experiment: Effect on cell cycle arrest in human HCT8 cells in hypoxic condition assessed as DNA fragmentation at 10 uM after 24 hrs by flow cytometry; assay type: functional; method in brief: as §2
[10] = test system: HCT-8; experiment: Cell cycle arrest in human HCT8 cells in normoxic condition assessed as accumulation at G2/M phase at 10 uM after 24 hrs of drug washout by flow cytometry; assay type: functional; method in brief: as §2
[11] = test system: HCT-8; experiment: Cell cycle arrest in human HCT8 cells in hypoxic condition assessed as accumulation at G2/M phase at 10 uM after 24 hrs by flow cytometry; assay type: functional; method in brief: as §2
[12] = test system: HCT-8; experiment: Effect on cell cycle arrest in human HCT8 cells in normoxic condition assessed as DNA fragmentation at 10 uM after 48 hrs of drug washout by flow cytometry; assay type: functional; method in brief: as §2
[13] = test system: HCT-8; experiment: Cell cycle arrest in human HCT8 cells in normoxic condition assessed as accumulation at S phase at 10 uM after 24 hrs by flow cytometry; assay type: functional; method in brief: as §2
[14] = test system: HCT-8; experiment: Cell cycle arrest in human HCT8 cells in hypoxic condition assessed as accumulation at G2/M phase at 10 uM after 24 hrs of drug washout by flow cytometry; assay type: functional; method in brief: as §2
[15] = test system: HCT-8; experiment: Cell cycle arrest in human HCT8 cells in hypoxic condition assessed as accumulation at G0/G1 phase at 10 uM after 24 hrs by flow cytometry; assay type: functional; method in brief: as §2
[16] = test system: HCT-8; experiment: Cell cycle arrest in human HCT8 cells in normoxic condition assessed as accumulation at G0/G1 phase at 10 uM after 24 hrs of drug washout by flow cytometry; assay type: functional
[17] = test system: HCT-8; experiment: Cell cycle arrest in human HCT8 cells in hypoxic condition assessed as accumulation at G0/G1 phase at 10 uM after 24 hrs of drug washout by flow cytometry; assay type: functional; method in brief: as §2
[18] = test system: HCT-8; experiment: Cell cycle arrest in human HCT8 cells in hypoxic condition assessed as accumulation at G2/M phase at 10 uM after 48 hrs of drug washout by flow cytometry; assay type: functional
Method in brief: (§3)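 HCT-8 cells in D-MEM high glucose with 10% FCS, plated at 1–2 × 10^6 per 25 cm² flask and left to adhere overnight. Exposed to 10 µM for 24 h, normoxia or hypoxia (0.1% O₂, 95% N₂/5% CO₂), then washed out and reoxygenated 48 h. Floating plus EDTA-harvested cells fixed in 70% ethanol, stained with PI (50 µg/ml) plus RNase A, phase fractions read by flow cytometry.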

[19] = test system: HCT-8; experiment: Cell cycle arrest in human HCT8 cells in normoxic condition assessed as accumulation at G0/G1 phase at 10 uM after 48 hrs of drug washout by flow cytometry; assay type: functional; method in brief: as §3
[20] = test system: HCT-8; experiment: Induction of ROS production in human HCT8 cells under normoxic condition by flow cytometric method relative to untreated control; assay type: functional, cell-based
Method in brief: (§4)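 Dichlorofluorescein method. HCT-8 cells in D-MEM high glucose with 10% FCS, 1–2 × 10^6 per 25 cm² flask, adhered overnight, then given 10 µM under normoxia or hypoxia. DCFH-DA loaded 20 min at 37 °C. Cells harvested with Puck's EDTA, fluorescence read by flow cytometry with 535 nm filter. Expressed as % over DMSO-treated basal; mean ± SEM of at least three experiments.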

[21] = test system: HCT-8; experiment: Cell cycle arrest in human HCT8 cells in hypoxic condition assessed as accumulation at S phase at 10 uM after 48 hrs of drug washout by flow cytometry; assay type: functional; method in brief: as §3
[22] = test system: HCT-8; experiment: Cell cycle arrest in human HCT8 cells in hypoxic condition assessed as accumulation at G0/G1 phase at 10 uM after 48 hrs of drug washout by flow cytometry; assay type: functional; method in brief: as §3
[23] = test system: HCT-8; experiment: Induction of ROS production in human HCT8 cells under hypoxic condition by flow cytometric method relative to untreated control; assay type: functional, cell-based; method in brief: as §4
[24] = test system: HCT-8; experiment: Cell cycle arrest in human HCT8 cells in normoxic condition assessed as accumulation at G2/M phase at 10 uM after 48 hrs of drug washout by flow cytometry; assay type: functional; method in brief: as §3
[25] = test system: HCT-8; experiment: Cell cycle arrest in human HCT8 cells in normoxic condition assessed as accumulation at S phase at 10 uM after 48 hrs of drug washout by flow cytometry; assay type: functional; method in brief: as §3

## CCOC(=O)c1cn[nH]c1/N=[N+](/[O-])c1cnccc1O
[1]
  inhibition at 100 µM: 31.5%
[2]
  inhibition at 10 µM: 3.87%

## CCOC(=O)c1cnn(-c2ccncc2[N+](=O)[O-])c1N
[1]
  inhibition at 100 µM: 69.7%
[2]
  inhibition at 10 µM: 24.4%
[3]
  IC50: 58.2 µM
  IC90: > 100 µM

## COc1ccc(-c2ccc3c(c2)n2nccc2n[n+]3[O-])cc1
[1]
  inhibition at 100 µM: 21.6%
[2]
  inhibition at 10 µM: 11%

## CN1CCN(c2ccc3c(c2)n2nccc2n[n+]3[O-])CC1
[1]
  inhibition at 100 µM: 32.4%
[2]
  inhibition at 10 µM: 3.19%

## [O-][n+]1nc2ccnn2c2cc(-c3cccs3)ccc21
[1]
  inhibition at 100 µM: 48.5%
[2]
  inhibition at 10 µM: 10.9%

## CO[C@@]12[C@H](COC(N)=O)C3=C(C(=O)C(C)=C(N)C3=O)N1C[C@@H]1N[C@@H]12 [MITOMYCIN]
[4]
  Activity: 71.2%
[5]
  Activity: 22.8%
[6]
  Activity: 40.3%
[7]
  Activity: 99%
[8]
  Activity: 49.1%
[9]
  Activity: 42.8%
[10]
  Activity: 19.2%
[11]
  Activity: 14.6%
[12]
  Activity: 44%
[3]
  IC50: 0.083 µM
  IC90: 5.7 µM
[13]
  Activity: 36.9%
[14]
  Activity: 14.1%
[15]
  Activity: 36.3%
[16]
  Activity: 28.2%
[17]
  Activity: 43.2%

## NC(=O)c1cnn(-c2ccncc2[N+](=O)[O-])c1N
[1]
  inhibition at 100 µM: 22.4%
[2]
  inhibition at 10 µM: 9.72%

## CN1CCN(c2ccc3c(c2)n2ncc(-c4ccccc4)c2n[n+]3[O-])CC1
[1]
  inhibition at 100 µM: 69.6%
[2]
  inhibition at 10 µM: 53%
[3]
  IC50: 10 µM
  IC90: > 100 µM

## CN1CCN(c2ccc3c(c2)n2ncc([N+](=O)[O-])c2n[n+]3[O-])CC1
[4]
  Activity: 39%
[18]
  Activity: 12.6%
[5]
  Activity: 22.8%
[6]
  Activity: 40.3%
[7]
  Activity: 60%
[8]
  Activity: 40.7%
[9]
  Activity: 46.3%
[1]
  inhibition at 100 µM: 93.2%
[19]
  Activity: 39.8%
[10]
  Activity: 13%
[2]
  inhibition at 10 µM: 25.1%
[11]
  Activity: 24.7%
[20]
  Activity: Active
[12]
  Activity: 27%
[3]
  IC50: 62.5 µM
  IC90: > 100 µM
[13]
  Activity: 36.9%
[21]
  Activity: 40.4%
[14]
  Activity: 20.2%
[22]
  Activity: 47%
[15]
  Activity: 34.6%
[23]
  Activity: Active
[16]
  Activity: 48%
[24]
  Activity: 24.9%
[25]
  Activity: 35.3%
[17]
  Activity: 36.8%

## O=C(O)c1cnn2c1n[n+]([O-])c1cnccc12
[1]
  inhibition at 100 µM: 11.4%
[2]
  inhibition at 10 µM: 13.2%

## CN(C)CCOc1ccc2c(c1)n1nccc1n[n+]2[O-]
[1]
  inhibition at 100 µM: 42.3%
[2]
  inhibition at 10 µM: -2.36%

## [O-][n+]1nc2ccnn2c2cc(-c3ccccc3)ccc21
[1]
  inhibition at 100 µM: 35.5%
[2]
  inhibition at 10 µM: 13.2%

## CCCCCOc1ccc2c(c1)n1nccc1n[n+]2[O-]
[1]
  inhibition at 100 µM: 38%
[2]
  inhibition at 10 µM: -6.17%

## [O-][n+]1nc2ccnn2c2cc(O)ccc21
[1]
  inhibition at 100 µM: 19.7%
[2]
  inhibition at 10 µM: -4.21%

## CCOC(=O)c1cnn2c1n[n+]([O-])c1cnccc12
[1]
  inhibition at 100 µM: 97.4%
[2]
  inhibition at 10 µM: 12.7%
[3]
  IC50: 23.8 µM
  IC90: 49.1 µM

## CN1CCN(c2ccc3nnc4c([N+](=O)[O-])cnn4c3c2[N+](=O)[O-])CC1
[4]
  Activity: 42%
[18]
  Activity: 23%
[5]
  Activity: 22.2%
[6]
  Activity: 40.5%
[7]
  Activity: 21%
[8]
  Activity: 40.5%
[9]
  Activity: 42.8%
[1]
  inhibition at 100 µM: 98.7%
[19]
  Activity: 35.1%
[10]
  Activity: 13.4%
[2]
  inhibition at 10 µM: 73.8%
[11]
  Activity: 15.6%
[20]
  Activity: Active
[12]
  Activity: 59%
[3]
  IC50: 5.98 µM
  IC90: 18.5 µM
[13]
  Activity: 37.3%
[21]
  Activity: 45.9%
[14]
  Activity: 10.6%
[22]
  Activity: 31.1%
[15]
  Activity: 43.8%
[23]
  Activity: Active
[16]
  Activity: 48.6%
[24]
  Activity: 35.1%
[25]
  Activity: 35.1%
[17]
  Activity: 51.2%

## CCOC(=O)c1cn[nH]c1/N=[N+](/[O-])c1cc([N+](=O)[O-])ccc1O
[1]
  inhibition at 100 µM: 60.4%
[2]
  inhibition at 10 µM: 11.7%
[3]
  IC50: 65.2 µM
  IC90: > 100 µM

## [O-][n+]1nc2ccnn2c2cc(N3CCOCC3)ccc21
[1]
  inhibition at 100 µM: 25.8%
[2]
  inhibition at 10 µM: 3.27%
